Results reported in ChEMBL document CHEMBL1154846, “Micropeptins from an Israeli fishpond water bloom of the cyanobacterium Microcystis sp” (J Nat Prod, 2010).
Activity calls are given as the source filed them. The rule behind the calls is not given here.

Experiments:
Prothrombin = Prothrombin (Homo sapiens, UniProt P00734); assay: Inhibition of thrombin after 20 mins
Summary of the method: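 Thrombin in 0.2 M Tris-HCl, pH 8, preincubated with sample (DMSO, 1 mg/mL stock) at 25 °C for 5 min. Z-Gly-Pro-Arg-4MβNA substrate (0.5 mg/mL stock in Tris buffer) then added. Reaction kinetics read at 405 nm, 37 °C, for 20 min; IC50 reported.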

[1] = Inhibition of chymotrypsin after 30 mins
Summary of the method: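 Commercial chymotrypsin, 10 mg/mL stock in 0.05 M Tris-HCl/100 mM NaCl/1 mM CaCl2, pH 7.5. Sample (1 mg/mL DMSO stock) preincubated with enzyme in buffer at 37 °C for 10 min. Suc-Gly-Gly-p-nitroanilide substrate (1 mg/mL stock in Tris buffer) then added. Reaction kinetics followed at 405 nm, 37 °C, for 30 min.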

[2] = target: Chymotrypsin-like elastase family member 1 (Homo sapiens) (UniProt Q9UNI1); assay: Inhibition of elastase after 20 mins
Chymotrypsin-like elastase family member 1 (Homo sapiens), sequence (Q9UNI1 whole entry): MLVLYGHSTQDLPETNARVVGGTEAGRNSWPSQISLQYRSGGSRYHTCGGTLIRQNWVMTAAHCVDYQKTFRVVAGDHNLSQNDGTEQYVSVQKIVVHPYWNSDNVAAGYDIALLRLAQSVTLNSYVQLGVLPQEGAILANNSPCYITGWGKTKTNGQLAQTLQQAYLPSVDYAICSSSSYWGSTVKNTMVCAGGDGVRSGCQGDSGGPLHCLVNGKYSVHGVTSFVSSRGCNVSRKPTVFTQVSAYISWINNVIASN
Summary of the method: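 Elastase stock 75 mg/mL in 0.2 M Tris-HCl, pH 8. Sample (1 mg/mL DMSO stock) preincubated with enzyme in buffer at 30 °C for 20 min. N-Suc-Ala-Ala-Ala-p-nitroanilide substrate (1 mg/mL stock in Tris buffer) then added. Kinetics read at 405 nm, 37 °C, for 20 min.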

[3] = Inhibition of trypsin after 30 mins
Summary of the method: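 Trypsin stock 1 mg/mL in 0.05 M Tris-HCl/100 mM NaCl/1 mM CaCl2, pH 7.5. Sample (1 mg/mL DMSO stock) preincubated with enzyme at 37 °C for 10 min. BAPNA substrate (stock in 1:9 DMSO/Tris buffer) then added. Kinetics at 405 nm, 37 °C, for 30 min, giving IC50.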

Row | Compound | Activity (Prothrombin) | Activity [1] | Activity [2] | IC50 [3] [µM] | IC50 (Prothrombin) [µM]
1 | CC[C@H](C)[C@@H]1NC(=O)[C@H](Cc2ccccc2)N(C)C(=O)[C@H]([C@@H](C)CC)N2C(=O)[C@H](CC[C@H]2OC)NC(=O)[C@H](CCCNC(=N)N)NC(=O)[C@@H](N)[C@@H](C)OC1=O | inactive | inactive | inactive |  | 
2 | CC[C@H](C)[C@@H]1NC(=O)[C@H](Cc2ccccc2)N(C)C(=O)[C@H]([C@@H](C)CC)N2C(=O)[C@H](CC[C@H]2OC)NC(=O)[C@H](CCCNC(=N)N)NC(=O)[C@@H](NC(=O)[C@@H](COS(=O)(=O)O)OS(=O)(=O)O)[C@@H](C)OC1=O | inactive | inactive | inactive | 1.6 | 
3 | CC[C@H](C)[C@@H]1NC(=O)[C@H](Cc2ccccc2)N(C)C(=O)[C@H]([C@@H](C)CC)N2C(=O)[C@H](CC[C@H]2O)NC(=O)[C@H](CCCN=C(N)N)NC(=O)[C@@H](NC(=O)[C@@H](COS(=O)(=O)O)OS(=O)(=O)O)[C@@H](C)OC1=O [CYANOPEPTOLIN SS] |  |  |  |  | 45.2
4 | CC[C@H](C)[C@@H]1NC(=O)[C@H](Cc2ccccc2)N(C)C(=O)[C@H]([C@@H](C)CC)N2C(=O)[C@H](CC[C@H]2O)NC(=O)[C@H](CCCNC(=N)N)NC(=O)[C@@H](NC(=O)[C@@H](COS(=O)(=O)O)OS(=O)(=O)O)[C@@H](C)OC1=O [CYANOPEPTOLIN SS] |  | inactive | inactive | 2.9 | 
5 | CC[C@H](C)[C@@H]1NC(=O)[C@H](Cc2ccccc2)N(C)C(=O)[C@H]([C@@H](C)CC)N2C(=O)[C@H](CC[C@H]2O)NC(=O)[C@H](CCCNC(=N)N)NC(=O)[C@@H](NC(=O)[C@H](O)COS(=O)(=O)O)[C@@H](C)OC1=O [CYANOPEPTOLIN S] | inactive | inactive | inactive | 4.1 | 

Continued, in another order:

Row | Activity (Prothrombin) | Activity [1] | Activity [2] | IC50 [3] [µM] | Compound | IC50 (Prothrombin) [µM]
6 | inactive | inactive | inactive | 2.6 | CC[C@H](C)[C@@H]1NC(=O)[C@H](Cc2ccccc2)N(C)C(=O)[C@H]([C@@H](C)CC)N2C(=O)[C@H](CC[C@H]2O)NC(=O)[C@H](CCCNC(=N)N)NC(=O)[C@@H](NC(=O)[C@H](O)CO)[C@@H](C)OC1=O | 
7 | inactive | inactive | inactive | 1.5 | CC[C@H](C)[C@@H]1NC(=O)[C@H](Cc2ccccc2)N(C)C(=O)[C@H]([C@@H](C)CC)N2C(=O)[C@H](CC[C@H]2OC)NC(=O)[C@H](CCCNC(=N)N)NC(=O)[C@@H](NC(=O)[C@H](O)COS(=O)(=O)O)[C@@H](C)OC1=O | 
8 |  | inactive | inactive | 0.6 | CC[C@H](C)[C@@H]1NC(=O)[C@H](Cc2ccccc2)N(C)C(=O)[C@H]([C@@H](C)CC)N2C(=O)[C@H](CC[C@H]2OC)NC(=O)[C@H](CCCNC(=N)N)NC(=O)[C@@H](NC(=O)[C@H](O)CO)[C@@H](C)OC1=O | 52.9
9 | inactive | inactive | inactive | 24.2 | CC[C@H](C)[C@@H]1NC(=O)[C@H](Cc2ccccc2)N(C)C(=O)[C@H]([C@@H](C)CC)N2C(=O)[C@H](CC[C@H]2O)NC(=O)[C@H](CCCNC(=N)N)NC(=O)[C@@H](NC(=O)[C@@H](CO)OS(=O)(=O)O)[C@@H](C)OC1=O | 
10 | inactive | inactive | inactive | 7.4 | CC[C@H](C)[C@@H]1NC(=O)[C@H](Cc2ccccc2)N(C)C(=O)[C@H]([C@@H](C)CC)N2C(=O)[C@H](CC[C@H]2OC)NC(=O)[C@H](CCCNC(=N)N)NC(=O)[C@@H](NC(=O)[C@@H](CO)OS(=O)(=O)O)[C@@H](C)OC1=O | 
